The results in this text go back to ChEMBL document CHEMBL4396878, “Mechanisms of Specific versus Nonspecific Interactions of Aggregation-Prone Inhibitors and Attenuators” (J Med Chem, 2019).

The nature of data set [1]: Binding affinity to Triton-X 100 assessed as line broadening at 150 uM by 1H-NMR spectra analysis.
Data set [2] in a line: Binding affinity to Triton-X 100 assessed as change in chemical shift at 150 uM by 1H-NMR spectra analysis.
The nature of data set [3]: Binding affinity to Triton-X 100 assessed as peak intensity loss at 150 uM by 1H-NMR spectra analysis.
Data set [4] can be described thus: Binding affinity to Triton-X 100 assessed as peak size of aggregate at 1:2 ratio of Triton-X 100 to compound by dynamic light scattering analysis. In short, it runs like this: (§1)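 Dynamic light scattering in NMR buffer, samples filtered through 0.22 μm and centrifuged 5 min at 13 500 rpm before measurement. Autocorrelation accumulated 150 s at a 173° scattering angle, in replicates of 3–5, with water viscosity used in analysis; intensity or volume size distributions reported.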

Data set [5] is described as follows: Binding affinity to Triton-X 100 assessed as intra-molecular cross relaxation at 500 uM by NOESY spectra analysis. Summed up: (§2)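 2D NOESY and ROESY of 100 μM ESI with 0.025% Triton X-100 or 500 μM ESI with 0.05% Triton X-100; 2K × 512 complex points, 12 ppm spectral width centred at 4.7 ppm, intra- and intermolecular cross-peaks mapped.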
Data set [6] is described as follows: Binding affinity to Triton-X 100 assessed as inter-molecular saturation transfer at 500 uM at 8.61 ppm by STD spectra analysis. In short, it runs like this:
(§3)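 STD NMR, saturation by a train of 40 Gaussian pulses of 50 ms each; selective on-resonance irradiation at the stated ppm (TX at 7.48 ppm), off-resonance at 30 ppm, interleaved and subtracted by phase cycling. 32K points, 16 ppm width centred at 4.7 ppm, 256 scans, 16 dummy scans, 0.1 s recycle delay (~15 min); 3 Hz exponential line broadening.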

Data set [7] is described as follows: Binding affinity to Triton-X 100 assessed as peak size of aggregate at 1:1 ratio of Triton-X 100 to compound by dynamic light scattering analysis. In short, it runs like this:
as §1

Data set [8] in a line: Binding affinity to Triton-X 100 at 500 uM measured after 14 hrs by NOESY spectra analysis. In short, it runs like this:
as §2

A short description of data set [9]: Binding affinity to Triton-X 100 assessed as inter-molecular cross relaxation at 500 uM by NOESY spectra analysis. In short, it runs like this: as §2
Data set [10] in a line: Binding affinity to Triton-X 100 assessed as intra-molecular saturation transfer at 500 uM at 8.61 ppm by STD spectra analysis. In short, it runs like this:
as §3

Data set [11] is described as follows: Binding affinity to Triton-X 100 assessed as compound-complex formation at 500 uM by NOESY spectra analysis. In short, it runs like this:
as §2

Data set [12] is described as follows: Binding affinity to Triton-X 100 assessed as change in chemical shift at 100 uM by 1H-NMR spectra analysis.
For data set [13], the target named is T1, Albumin (Homo sapiens, UniProt P02768). In words: Binding affinity to human serum albumin assessed as line broadening at 200 uM by 1D 1H NMR analysis.
Data set [14] concerns the target T1, Albumin. In words: Displacement of dansylated phenylalanine from human serum albumin at <150 uM by fluorescence assay. Summed up: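 Competition of ligand against 100 μM dansyl-phenylalanine (binds Sudlow sites 1 and 2) bound to 2.5 μM HSA. Excitation 370 nm, emission 480 nm. Fractional saturation modelled with two sites, free HSA assumed negligible; least-squares fit with no further ESI sites, giving maximum apparent dissociation constants.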

In data set [15] the target is T1, Albumin. Description: Displacement of dansylated arginine from human serum albumin at <150 uM by fluorescence assay. In short, it runs like this:
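Competition of ligand against 100 μM dansyl-arginine (Sudlow site 1, 1:1 stoichiometry) bound to 2.5 μM HSA. Excitation 370 nm, emission 460 nm. Apparent Kd fitted by Wang's method using least squares, assuming no other ligand sites on HSA, so treated as a maximum apparent value.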

The nature of data set [16]: Aggregation property of the compound in NMR buffer assessed as amorphous morphology at 200 uM by uranyl acetate staining-based transmission electron microscopic analysis. Type of data set: physicochemical.
The target of data set [17] is T2, Rap guanine nucleotide exchange factor 3 (Homo sapiens, UniProt O95398).
T2 sequence (O95398 whole entry): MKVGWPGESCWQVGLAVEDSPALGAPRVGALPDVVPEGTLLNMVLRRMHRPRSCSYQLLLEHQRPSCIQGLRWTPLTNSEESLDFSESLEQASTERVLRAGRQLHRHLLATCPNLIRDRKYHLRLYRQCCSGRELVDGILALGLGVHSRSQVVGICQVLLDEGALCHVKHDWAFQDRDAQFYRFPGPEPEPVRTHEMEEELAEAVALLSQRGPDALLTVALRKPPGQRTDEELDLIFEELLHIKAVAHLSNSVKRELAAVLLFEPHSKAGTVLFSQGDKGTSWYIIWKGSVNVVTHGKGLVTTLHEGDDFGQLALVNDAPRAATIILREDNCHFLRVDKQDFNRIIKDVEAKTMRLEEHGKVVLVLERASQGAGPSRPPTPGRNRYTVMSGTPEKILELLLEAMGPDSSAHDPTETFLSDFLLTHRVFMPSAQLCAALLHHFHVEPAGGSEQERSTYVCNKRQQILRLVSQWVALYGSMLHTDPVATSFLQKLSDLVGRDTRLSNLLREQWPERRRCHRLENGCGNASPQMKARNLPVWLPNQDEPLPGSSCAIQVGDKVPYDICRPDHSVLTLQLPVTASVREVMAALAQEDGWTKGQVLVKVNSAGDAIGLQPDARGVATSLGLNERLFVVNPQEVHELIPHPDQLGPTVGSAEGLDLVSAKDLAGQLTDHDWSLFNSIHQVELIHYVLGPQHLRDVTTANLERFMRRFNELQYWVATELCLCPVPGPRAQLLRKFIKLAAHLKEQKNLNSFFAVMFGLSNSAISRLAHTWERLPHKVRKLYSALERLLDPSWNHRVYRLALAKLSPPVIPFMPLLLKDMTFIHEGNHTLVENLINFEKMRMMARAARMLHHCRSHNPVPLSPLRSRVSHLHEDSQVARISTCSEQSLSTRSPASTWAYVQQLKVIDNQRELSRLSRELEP
Description: Binding affinity to human EPAC1 cAMP binding domain (149 to 318 residues) by [15N-1H]HSQC spectroscopic analysis.

Data set [18] has as its target T2, Rap guanine nucleotide exchange factor 3. Description: Binding affinity to human EPAC1 cAMP binding domain (149 to 318 residues) in presence of human serum albumin by [15N-1H]HSQC spectroscopic analysis. The settings on record: read-out: Kd(app). In short, it runs like this: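 100 μM human EPAC1 CBD (149–318) in NMR buffer (Tris pH 7.6) was titrated with inhibitor in the presence of globulin- and fatty-acid-free human serum albumin at stated stoichiometric ratios. Chemical shift differences and peak intensities normalised to ligand-free sample (I/I0, averaged over residues) were tracked. Errors came from propagated signal-to-noise.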

The nature of data set [19]: Aggregation property of the compound in NMR buffer at 50 to 250 uM by surface plasmon resonance analysis. Format: physicochemical. In short, it runs like this:
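SPR on a nonfunctionalized gold nanoparticle sensor; samples in NMR buffer with DMSO at 1.25%, injected at 33 μL/min alongside matched DMSO controls (with HSA where present, 25 μM), in duplicate. Surface regenerated only after HSA-containing injections.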

The nature of data set [20]: Aggregation property of the compound in NMR buffer assessed as aggregate size at 500 uM by dynamic light scattering analysis. Format: physicochemical. In short, it runs like this: as §1
Data set [21] concerns the target T1, Albumin. In words: Displacement of ANS from human serum albumin at <150 uM by fluorescence assay. Summed up:
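Fluorescence competition: 2.5 μM HSA with 5 or 100 μM ANS, ligand added over a concentration range. Excitation 360 nm; emission read at 460 and 480 nm to check for blue shift. Signal normalized between ANS alone (minimum) and HSA:ANS (maximum).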

For data set [22], the target named is T1, Albumin. Description: Binding affinity to human serum albumin assessed as inhibition of compound aggregation at 500 uM by dynamic light scattering analysis. Summed up: as §1
The nature of data set [23]: Aggregation property of the compound assessed as change in saturation transfer at 100 uM irradiated at 8.61 ppm by STD NMR spectra analysis. Type of data set: physicochemical. Summed up:
as §3

Data set [24] is described as follows: Aggregation property of the compound in NMR buffer assessed as diameter of aggregate at 500 uM by dynamic light scattering analysis. Type of data set: physicochemical. In short, it runs like this: as §1
Data set [25] addresses T1, Albumin. In words: Displacement of [13C]oleic acid from human serum albumin by CH-HSQC spectra analysis. Summed up: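 Fatty-acid-free recombinant HSA at 250 μM in sodium phosphate buffer (20 mM NaPO4, pH 7.6, 50 mM NaCl, D2O), 37 °C for 30 min. 13C-oleic acid (100 mM stock in DMSO-d6, warmed to 50 °C for 10 min) added to 1.5 mM, then 2 h at 37 °C. CH-HSQC at 298 K; loss of site-specific cross-peaks A–H scored.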

Data set [26] in a line: Aggregation property of the compound assessed as shift in peak width by 1H-NMR analysis. Type of data set: physicochemical. In short, it runs like this:
(§4)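 Line widths, chemical shifts and peak intensities tracked; CAC taken as the concentration where intensities deviate from linear dependence, or, for line width, the minimal concentration that increases peak width.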

The nature of data set [27]: Aggregation property of the compound assessed as change in chemical shift by 1H-NMR analysis. Type of data set: physicochemical. In short, it runs like this: as §4
Data set [28] can be described thus: Aggregation property of the compound assessed as change in peak intensity by measuring concentration at which peak intensities deviated from the linear correlation by 1H-NMR analysis. Type of data set: physicochemical. Summed up:
as §4

Data set [29] is described as follows: Binding affinity to Triton-X 100 assessed as line broadening at 150 uM by 1H-NMR analysis.

The source made the active and inactive calls. The rule behind the calls is not given here.

T1 sequence (P02768 whole entry): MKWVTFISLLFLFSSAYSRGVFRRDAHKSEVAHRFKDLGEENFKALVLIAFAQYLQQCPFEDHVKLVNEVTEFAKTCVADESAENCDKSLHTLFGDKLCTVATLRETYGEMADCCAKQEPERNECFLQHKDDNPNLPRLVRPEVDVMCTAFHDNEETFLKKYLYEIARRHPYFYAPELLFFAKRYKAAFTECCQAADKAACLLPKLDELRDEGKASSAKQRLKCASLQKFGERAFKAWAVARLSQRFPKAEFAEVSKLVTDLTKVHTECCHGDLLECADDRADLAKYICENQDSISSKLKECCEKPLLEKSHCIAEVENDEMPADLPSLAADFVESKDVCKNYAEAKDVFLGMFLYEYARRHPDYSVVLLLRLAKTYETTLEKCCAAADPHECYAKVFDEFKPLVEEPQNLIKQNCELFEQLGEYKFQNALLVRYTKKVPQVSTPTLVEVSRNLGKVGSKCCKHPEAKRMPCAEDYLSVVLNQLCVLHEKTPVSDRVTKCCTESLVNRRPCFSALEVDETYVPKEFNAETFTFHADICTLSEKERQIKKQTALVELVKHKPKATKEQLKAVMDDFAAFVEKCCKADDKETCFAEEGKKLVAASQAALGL

Turning to `O=C(O)c1cc(-c2ccc(F)cc2F)ccc1O`, the outcome in [1] and in data set [2] was Active.
Consider `Clc1ccccc1C(c1ccccc1)(c1ccccc1)n1ccnc1`, for which the result in data set [3], in data set [1] and in data set [2] was Active.
`O=C(OCc1ccccc1)c1ccccc1`: the outcome in data set [3], in [1] and in data set [2] was Active.
Turning to `C[C@@H]1CCc2c(cc(Br)c(F)c2Br)N1C=O` [listing 1 of 2 here], the Activity worked out at 70 nm in data set [4] and 10 nm in [7]. The result in data set [5], in data set [6], in [9], in data set [10] and in [11] was Active. The result in data set [8] was inactive.
Turning to `C[C@@H]1CCc2c(cc(Br)c(F)c2Br)N1C=O` (stereo in doubt; cis), the Activity in data set [12] was below 0.34 ppm.
In the case of `O=S(=O)(O)c1cccc2cccc(Nc3ccccc3)c12`, the result in [1] and in data set [2] was Active.
Consider `Nc1nnc(-c2cccc(Cl)c2Cl)c(N)n1`, for which the outcome in data set [1] and in data set [2] was inactive.
`C[C@@H]1CCc2c(cc(Br)c(F)c2Br)N1C=O` [listing 2 of 2 here]: the Activity result on Albumin [13] is “Active”; on Albumin [14], “Not Active”; on Albumin [15], “Not Active”; in [16], “Active”; in data set [19], “Not Active”; in [20] it was 90 to 600 nm. Also, the Activity result on Albumin [21] is given as “Not Active”; in [23] it was “Not Active”; in data set [24], 250 nm; on Albumin [25], “Active”; in [26] it was “Not Active”; in data set [27] it was “Not Active”. Moreover, in [28], the Activity is 150 µM. Also, the Kd in [17] lay in the range of 124 to 184 µM; in data set [18], 757 to 1980 µM. Also, at Albumin [22], the “inhibition (INH)” value was “Active”.
As to `COC(=O)C1=C(C)NC(C)=C(C(=O)OCCN(C)Cc2ccccc2)C1c1cccc([N+](=O)[O-])c1` (stereo not given), the result in data set [3], in data set [1] and in [2] was Active.
With `C[C@@H]1CCc2c(cc(Br)c(F)c2Br)N1C=O` (stereo in doubt; trans), the Activity in data set [12] was 0.02 ppm.
Take `Clc1ccc(COC(Cn2ccnc2)c2ccc(Cl)cc2Cl)c(Cl)c1` (stereo not given): the result in data set [3], in data set [1], in data set [2] and in data set [29] was Active.
